According to ChEMBL document CHEMBL1156074, “Diazo transfer-click reaction route to new, lipophilic teicoplanin and ristocetin aglycon derivatives with high antibacterial and anti-influenza virus activity: an aggregation and receptor binding study” (J Med Chem, 2009):
≈ marks a conversion by molar mass, not a printed value. Calls of active or inactive are those of the source.

Assays:
[1] = test system: Influenza B virus; assay: Antiviral activity against Influenza B virus (B/Hong Kong/5/72) assessed as cell viability at subtoxic concentration by cell-based MTS assay; assay type: functional; details: B/Hong Kong/05/1972
[2] = test system: Staphylococcus epidermidis; assay: Bactericidal activity against biofilm of Staphylococcus epidermidis ATCC 35984 after overnight incubation; assay type: functional; details: RP62A
[3] = test system: Enterococcus faecalis; assay: Antibacterial activity against vancomycin-resistant and teicoplanin-sensitive Enterococcus faecalis ATCC 51299 harboring vanB gene after 18 hrs by broth microdilution method; assay type: functional; details: ATCC 51299, 18 h
[4] = test system: Enterococcus faecalis; assay: Antibacterial activity against vancomycin and teicoplanin-resistant Enterococcus faecalis 15376 harboring vanA gene after 18 hrs by broth microdilution method; assay type: functional; details: Enterococcus faecalis, 15376, 18 h
[5] = test system: Staphylococcus epidermidis; assay: Antibacterial activity against biofilm of Staphylococcus epidermidis ATCC 35984 after 18 hrs by broth microdilution method; assay type: functional; details: RP62A
[6] = test system: H3N2 subtype; assay: Antiviral activity against Influenza A virus (A/Hong Kong/7/87(H3N2)) assessed as inhibition of virus-induced cytopathic effect at highest concentration by cell-based assay; assay type: functional, organism-based; details: A/Hong Kong/7/1987(H3N2)
In short: (§1)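 Virus-induced cytopathic effect is scored visually in infected cell cultures. EC50 is defined as the compound concentration producing 50% inhibition of the CPE. A compound is recorded as not active when there is no inhibition at the highest concentration tested or at a subtoxic concentration.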

[7] = test system: Staphylococcus aureus; assay: Antibacterial activity against methicillin-sensitive Staphylococcus aureus ATCC 33591 after 18 hrs by broth microdilution method; assay type: functional; details: ATCC 33591, 18 h
[8] = test system: Staphylococcus aureus; assay: Antibacterial activity against methicillin-sensitive Staphylococcus aureus ATCC 29213 after 18 hrs by broth microdilution method; assay type: functional; details: ATCC 29213, 18 h
[9] = test system: Enterococcus faecalis; assay: Bactericidal activity against vancomycin and teicoplanin-resistant Enterococcus faecalis 15376 harboring vanA gene after overnight incubation; assay type: functional
[10] = test system: H3N2 subtype; assay: Antiviral activity against Influenza A virus (A/Hong Kong/7/87(H3N2)) assessed as cell viability at subtoxic concentration by cell-based MTS assay; assay type: functional, organism-based; details: A/Hong Kong/7/1987(H3N2)
[11] = test system: Influenza B virus; assay: Antiviral activity against Influenza B virus (B/Hong Kong/5/72) assessed as inhibition of virus-induced cytopathic effect at highest concentration by cell-based assay; assay type: functional; details: B/Hong Kong/05/1972; in short: as §1
[12] = test system: Bacillus subtilis; assay: Bactericidal activity against Bacillus subtilis ATCC 6633 after overnight incubation; assay type: functional
[13] = test system: Staphylococcus epidermidis; assay: Antibacterial activity against Staphylococcus epidermidis after 18 hrs by broth microdilution method; assay type: functional
[14] = test system: Bacillus subtilis; assay: Antibacterial activity against Bacillus subtilis ATCC 6633 after 18 hrs by broth microdilution method; assay type: functional; details: ATCC 6633, 18 h
[15] = test system: Influenza A virus; assay: Antiviral activity against Influenza A virus (A/Puerto Rico/8/34(H1N1)) assessed as cell viability at subtoxic concentration by cell-based MTS assay; assay type: functional, organism-based; details: A/Puerto Rico/8/1934(H1N1)
[16] = test system: Staphylococcus aureus; assay: Bactericidal activity against methicillin-sensitive Staphylococcus aureus ATCC 29213 after overnight incubation; assay type: functional
[17] = test system: Staphylococcus aureus; assay: Bactericidal activity against methicillin-sensitive Staphylococcus aureus ATCC 33591 after overnight incubation; assay type: functional
[18] = test system: Staphylococcus epidermidis; assay: Bactericidal activity against Staphylococcus epidermidis after overnight incubation; assay type: functional
[19] = test system: Enterococcus faecalis; assay: Antibacterial activity against vancomycin and teicoplanin-sensitive Enterococcus faecalis ATCC 29212 after 18 hrs by broth microdilution method; assay type: functional; details: ATCC 29212, 18 h
[20] = test system: Enterococcus faecalis; assay: Bactericidal activity against vancomycin-resistant and teicoplanin-sensitive Enterococcus faecalis ATCC 51299 harboring vanB gene after overnight incubation; assay type: functional
[21] = test system: Influenza A virus; assay: Antiviral activity against Influenza A virus (A/Puerto Rico/8/34(H1N1)) assessed as inhibition of virus-induced cytopathic effect at highest concentration by cell-based assay; assay type: functional, organism-based; details: A/Puerto Rico/8/1934(H1N1); in short: as §1
[22] = test system: Enterococcus faecalis; assay: Bactericidal activity against vancomycin and teicoplanin-sensitive Enterococcus faecalis ATCC 29212 after overnight incubation; assay type: functional

SMILES | inhibition [1] | MBC [2] | MIC [3] | MIC [4] | MIC [5] | inhibition [6] | MIC [7] | MIC [8] | inhibition [10] | inhibition [11] | MBC [12] | MIC [13] | MIC [14] | inhibition [15] | MBC [16] | MBC [17] | MBC [18] | MIC [19] | MBC [20] | MBC [22] | other results
CCCCCCCCCCOCc1cn([C@H]2C(=O)N[C@@H]3Cc4ccc(c(Cl)c4)Oc4cc5cc(c4O)Oc4ccc(cc4Cl)[C@@H](O)[C@@H]4NC(=O)[C@H](NC(=O)[C@@H]5NC(=O)[C@@H](NC3=O)c3cc(O)cc(c3)Oc3cc2ccc3O)c2ccc(O)c(c2)-c2c(O)cc(O)cc2[C@H](C(=O)OC)NC4=O)nn1 | inactive | 256 µg/mL (≈ 178 µM) | 64 µg/mL (≈ 44.6 µM) | 128 µg/mL (≈ 89.2 µM) | 256 µg/mL (≈ 178 µM) | inactive | 64 µg/mL (≈ 44.6 µM) | 128 µg/mL (≈ 89.2 µM) | inactive | inactive | 0.5 µg/mL (≈ 0.348 µM) | 16 µg/mL (≈ 11.1 µM) | 0.5 µg/mL (≈ 0.348 µM) | inactive | 256 µg/mL (≈ 178 µM) | 256 µg/mL (≈ 178 µM) | 64 µg/mL (≈ 44.6 µM) | 32 µg/mL (≈ 22.3 µM) | 256 µg/mL (≈ 178 µM) | 128 µg/mL (≈ 89.2 µM) | MBC [9]: 256 µg/mL (≈ 178 µM); inhibition [21]: inactive
CCCCCCCCCCOCc1cn([C@H]2C(=O)N[C@@H]3Cc4ccc(c(Cl)c4)Oc4cc5cc(c4O)Oc4ccc(cc4Cl)[C@@H](O[C@@H]4O[C@H](CO)[C@@H](O)[C@H](O)[C@H]4NC(C)=O)[C@@H]4NC(=O)[C@H](NC(=O)[C@@H]5NC(=O)[C@@H](NC3=O)c3cc(O)cc(c3)Oc3cc2ccc3O)c2ccc(O)c(c2)-c2c(O)cc(O)cc2[C@H](C(=O)O)NC4=O)nn1 | inactive | 0.25 µg/mL (≈ 0.154 µM) | 0.5 µg/mL (≈ 0.308 µM) | 0.5 µg/mL (≈ 0.308 µM) | 0.5 µg/mL (≈ 0.308 µM) | inactive | 0.5 µg/mL (≈ 0.308 µM) | 0.5 µg/mL (≈ 0.308 µM) | inactive | inactive | 0.25 µg/mL (≈ 0.154 µM) | 0.5 µg/mL (≈ 0.308 µM) | 2 µg/mL (≈ 1.23 µM) | inactive | 0.25 µg/mL (≈ 0.154 µM) | 0.25 µg/mL (≈ 0.154 µM) | 0.5 µg/mL (≈ 0.308 µM) | 0.5 µg/mL (≈ 0.308 µM) | 0.25 µg/mL (≈ 0.154 µM) | 0.25 µg/mL (≈ 0.154 µM) | MBC [9]: 0.25 µg/mL (≈ 0.154 µM); inhibition [21]: inactive
CC(=O)N[C@H]1[C@H](O[C@@H]2c3ccc(c(Cl)c3)Oc3cc4cc(c3O)Oc3ccc(cc3Cl)C[C@H]3NC(=O)[C@H](N=[N+]=[N-])c5ccc(O)c(c5)Oc5cc(O)cc(c5)[C@H](NC3=O)C(=O)N[C@H]4C(=O)N[C@H]3C(=O)N[C@@H]2C(=O)N[C@@H](C(=O)O)c2cc(O)cc(O)c2-c2cc3ccc2O)O[C@H](CO)[C@@H](O)[C@@H]1O | inactive | 16 µg/mL (≈ 11.2 µM) | 64 µg/mL (≈ 44.8 µM) | > 256 µg/mL | 16 µg/mL (≈ 11.2 µM) | inactive | 4 µg/mL (≈ 2.8 µM) | 8 µg/mL (≈ 5.6 µM) | inactive | inactive | 32 µg/mL (≈ 22.4 µM) | 4 µg/mL (≈ 2.8 µM) | 64 µg/mL (≈ 44.8 µM) | inactive | 8 µg/mL (≈ 5.6 µM) | 2 µg/mL (≈ 1.4 µM) | 4 µg/mL (≈ 2.8 µM) | 32 µg/mL (≈ 22.4 µM) | 32 µg/mL (≈ 22.4 µM) | 32 µg/mL (≈ 22.4 µM) | inhibition [21]: inactive
COC(=O)[C@H]1NC(=O)[C@H]2NC(=O)[C@H](NC(=O)[C@@H]3NC(=O)[C@H]4NC(=O)[C@H](NC(=O)[C@H](N=[N+]=[N-])c5ccc(O)c(c5)Oc5cc4cc(O)c5C)[C@H](O)c4ccc(cc4)Oc4cc3cc(c4O)Oc3ccc(cc3)[C@H]2O)c2ccc(O)c(c2)-c2c(O)cc(O)cc21 |  | 8 µg/mL (≈ 6.67 µM) | 128 µg/mL (≈ 107 µM) | > 256 µg/mL | 16 µg/mL (≈ 13.3 µM) |  | 2 µg/mL (≈ 1.67 µM) | 2 µg/mL (≈ 1.67 µM) |  |  | 1 µg/mL (≈ 0.833 µM) | 16 µg/mL (≈ 13.3 µM) | 4 µg/mL (≈ 3.33 µM) |  | 2 µg/mL (≈ 1.67 µM) | 1 µg/mL (≈ 0.833 µM) | 16 µg/mL (≈ 13.3 µM) | 16 µg/mL (≈ 13.3 µM) | 64 µg/mL (≈ 53.3 µM) | 8 µg/mL (≈ 6.67 µM) | 
CN[C@H](CC(C)C)C(=O)N[C@H]1C(=O)N[C@@H](CC(N)=O)C(=O)N[C@H]2C(=O)N[C@H]3C(=O)N[C@H](C(=O)N[C@H](C(=O)O)c4cc(O)cc(O)c4-c4cc3ccc4O)[C@H](O)c3ccc(c(Cl)c3)Oc3cc2cc(c3O[C@@H]2O[C@H](CO)[C@@H](O)[C@H](O)[C@H]2O[C@H]2C[C@](C)(N)[C@H](O)[C@H](C)O2)Oc2ccc(cc2Cl)[C@H]1O [VANCOMYCIN] |  | 4 µg/mL (≈ 2.76 µM) | 16 µg/mL (≈ 11 µM) | > 256 µg/mL |  |  |  |  |  |  | 4 µg/mL (≈ 2.76 µM) |  | 1 µg/mL (≈ 0.69 µM) |  | 4 µg/mL (≈ 2.76 µM) | 4 µg/mL (≈ 2.76 µM) | 4 µg/mL (≈ 2.76 µM) |  | 16 µg/mL (≈ 11 µM) | 16 µg/mL (≈ 11 µM) | 
